Source: PubChem (several laboratories)
The list is not random: actives were taken first. Their share in the collection is about 3.3%.
NRP1-CendR mod = NRP-1/CendR interaction modulation. O14786. FAM-RPARPAR peptide binding to NRP-1, fluorescence polarization. AID 602438. inhibition, % at 25 µM. 360,000 tested, 0.85% active;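 active = inhibition or corrected inhibition above about 18%, plus a signal ratio from 0.5 to 1.5, limit read from the data, passing the limit was not always enough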
Target sequence (O14786 whole entry, looked up): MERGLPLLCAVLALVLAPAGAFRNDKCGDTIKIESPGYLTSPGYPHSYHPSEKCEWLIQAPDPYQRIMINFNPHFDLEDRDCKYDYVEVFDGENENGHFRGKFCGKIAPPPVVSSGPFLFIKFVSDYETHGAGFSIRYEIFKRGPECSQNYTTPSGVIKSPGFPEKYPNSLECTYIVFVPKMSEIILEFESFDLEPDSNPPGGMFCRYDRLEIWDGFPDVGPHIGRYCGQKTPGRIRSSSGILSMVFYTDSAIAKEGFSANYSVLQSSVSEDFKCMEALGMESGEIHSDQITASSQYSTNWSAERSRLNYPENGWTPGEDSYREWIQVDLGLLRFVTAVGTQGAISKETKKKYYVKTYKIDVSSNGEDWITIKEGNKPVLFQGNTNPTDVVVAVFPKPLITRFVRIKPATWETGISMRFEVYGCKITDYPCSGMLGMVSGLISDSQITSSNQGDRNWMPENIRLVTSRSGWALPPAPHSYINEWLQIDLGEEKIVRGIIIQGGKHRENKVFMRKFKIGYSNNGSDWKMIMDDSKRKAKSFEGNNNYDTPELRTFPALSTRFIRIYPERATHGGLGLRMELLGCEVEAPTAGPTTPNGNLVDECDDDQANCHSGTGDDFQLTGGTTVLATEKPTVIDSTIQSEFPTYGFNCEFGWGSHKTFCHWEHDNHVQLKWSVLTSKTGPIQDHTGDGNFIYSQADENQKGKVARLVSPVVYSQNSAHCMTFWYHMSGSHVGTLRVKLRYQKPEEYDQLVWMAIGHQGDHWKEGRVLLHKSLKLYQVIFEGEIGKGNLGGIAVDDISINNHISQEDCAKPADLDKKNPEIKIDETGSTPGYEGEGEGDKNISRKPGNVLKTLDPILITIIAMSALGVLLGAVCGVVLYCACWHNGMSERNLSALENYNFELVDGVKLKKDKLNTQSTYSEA
ABCB6 inh MLPCN = inhibitors of human ABC transporter ABCB6 | AID 602162 | fluorescence ratio to DMSO, % at 10 µM | Q9NP58 | 360,000 tested, 0.19% active | K562-ABCB6 porphyrin accumulation, flow cytometry, 1 h; hits give low values;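 active = fluorescence ratio to DMSO below 75%, the collection mean minus 3 SD; inconclusive = too few cells collected in the well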;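 note: signal is porphyrin accumulated inside mitochondria; lower ratio means ABCB6 inhibition with less porphyrin fluorescence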
Granule exo inh = blocks lytic granule exocytosis; inhibition, % at 10 µM; TALL-104 LAMP-1 surface exposure, flow cytometry; cells stimulated with thapsigargin and PMA; 360,000 tested, 0.66% active;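 active = inhibition above about 55%, limit read from the data; inconclusive = no clear call, values can overlap the other calls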
Arrestin-AP2 inh = inhibitors of human beta-arrestin and AP2 interaction; FITC-arrestin peptide / GST-AP2 beads, flow cytometry; AP2 beta2 appendage carries R879A mutation; inhibition, % at 10 µM; 340,000 tested, 0.31% active; AID 504490;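 active = inhibition above a set limit, near 3 SD of compounds lacking own fluorescence, cut at about 54% in these data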
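Measured by: flow cytometry, FL1 (488/535 nm); Material: AP2 appendage R879A on GSH beads; Evaluation: percent response; Timing: pre-incubation 12 min, peptide binding 1 h, room temperature; Also added: 50 nM FITC-arrestin peptide; Medium: PBS with 0.05% Tween 20 and 0.1% BSA.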
Myeloid diff MLP = myeloid differentiation induction | ER-HoxA9 myeloid progenitors, lysozyme-GFP differentiation, flow cytometry | calls only at 10 µM | 360,000 tested, 1% active | AID 624256;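 active = normalized GFP-positive differentiation at or above the plate's own cutoff, the solvent-only control mean plus 3 SD; inconclusive = no clear call, values can overlap the other calls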;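 note: cells exposed to compound for four days before flow analysis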
ATG4B inhibitor = inhibitors of human ATG4B cysteine protease. Q9Y4P1. ATG4B cleavage of LC3-PLA2, NBD-HPC fluorescence, 1 h. inhibition, % at 8.33 µM. 340,000 tested, 0.51% active. AID 504462; in the data active = inhibition above about 40%
Myeloid diff CP1 = compounds promoting myeloid differentiation | AID 651706 | ER-HoxA9 myeloid progenitors, GFP/Mac1 double-positive flow | calls only | shares compounds with Myeloid diff MLP | 2,300 tested, 2% active;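 active = share of green or green-and-red cells above 9 and 9% in run 1 or 4 and 3% in run 2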
GFP autofluor = flagged as fluorescent in myeloid differentiation counter-screen; ER-HoxA9 myeloid progenitors, no estrogen, GFP autofluorescence flow cytometry; vehicle wells 0%, positive control 100%; 2,300 tested, 7.4% active; shares compounds with Myeloid diff MLP; fluorescence response, % (concentration not given with the values); AID 651707;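 active = over 5% cells positive for green fluorescent reporter, or over 2% positive for both it and APC stain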
A number is an active result.

Results for CC(C)CC(=O)Nc1ccc(C(=O)NNC(=O)C(c2ccccc2)c2ccccc2)cc1 ?
NRP1-CendR mod: inactive; ABCB6 inh MLPCN: inactive; Granule exo inh: inactive; Arrestin-AP2 inh: inactive; Myeloid diff MLP: inactive; ATG4B inhibitor: inactive; Myeloid diff CP1: inactive; GFP autofluor: inactive

How did CCOC(=O)c1sc2nc3c(SCCC#N)cc(C(=O)c4cc(F)ccc4O)cn3c(=O)c2c1C do in these assays?
NRP1-CendR mod: inactive; ABCB6 inh MLPCN: inactive; Granule exo inh: inactive; Arrestin-AP2 inh: inactive; Myeloid diff MLP: active; ATG4B inhibitor: inactive; Myeloid diff CP1: inactive; GFP autofluor: inactive

Results for Nc1nc(-c2ccc(Oc3ccccc3)cc2)c(CC(=O)O)s1 ?
NRP1-CendR mod: inactive; ABCB6 inh MLPCN: inactive; Granule exo inh: inactive; Arrestin-AP2 inh: inactive; Myeloid diff MLP: inactive; ATG4B inhibitor: inactive; Myeloid diff CP1: inactive; GFP autofluor: inactive

Results for Cc1ccc(S(=O)(=O)N2CCC(C(=O)OCC(=O)Nc3cc(S(C)(=O)=O)ccc3Cl)CC2)cc1C ?
NRP1-CendR mod: inactive; ABCB6 inh MLPCN: inactive; Granule exo inh: inactive; Arrestin-AP2 inh: inactive; Myeloid diff MLP: inactive; ATG4B inhibitor: inactive

Results for O=C(NCC1CCCO1)c1ccc(COc2ccc(F)cc2)o1 (centres undefined) ?
NRP1-CendR mod: inactive; ABCB6 inh MLPCN: inactive; Granule exo inh: inactive; Arrestin-AP2 inh: inactive; Myeloid diff MLP: inactive; ATG4B inhibitor: inactive

How did O=C(Nc1ccc(F)cc1)c1ccccc1S(=O)(=O)c1ccccc1[N+](=O)[O-] do in these assays?
NRP1-CendR mod: inactive; ABCB6 inh MLPCN: inactive; Granule exo inh: inactive; Arrestin-AP2 inh: inactive; Myeloid diff MLP: inactive; ATG4B inhibitor: inactive

How did O=C(Nc1ccccc1)c1ccc2nc(-c3ccco3)c(-c3ccco3)nc2c1 do in these assays?
NRP1-CendR mod: inactive; ABCB6 inh MLPCN: inactive; Granule exo inh: inactive; Arrestin-AP2 inh: inactive; Myeloid diff MLP: inactive; ATG4B inhibitor: inactive; Myeloid diff CP1: inactive; GFP autofluor: inactive

How did COc1ccc(S(=O)(=O)N2CCOC2CNC(=O)C(=O)NCc2ccccn2)cc1OC (centres undefined) do in these assays?
NRP1-CendR mod: inactive; ABCB6 inh MLPCN: inactive; Granule exo inh: inactive; Myeloid diff MLP: active; Myeloid diff CP1: inactive; GFP autofluor: inactive

Results for CCCCN(C)C1=Nc2cccc3cccc1c23 ?
NRP1-CendR mod: inactive; ABCB6 inh MLPCN: inactive; Granule exo inh: inactive; Arrestin-AP2 inh: inactive; Myeloid diff MLP: active; ATG4B inhibitor: inactive; Myeloid diff CP1: inactive; GFP autofluor: inactive

Results for Cc1ccc(S(=O)(=O)N[C@@H](Cc2ccccc2)C(=O)N2CCC(C(=O)N[C@@H](CC(C)C)C(=O)O)CC2)cc1 ?
NRP1-CendR mod: inactive; ABCB6 inh MLPCN: inactive; Granule exo inh: inactive; Arrestin-AP2 inh: inactive; Myeloid diff MLP: inactive; ATG4B inhibitor: inactive

What do the screens show for `CC1=Nc2ccccc2/C1=C/c1sc(=N)n(-c2nccs2)c1O`?
NRP1-CendR mod: inactive; ABCB6 inh MLPCN: inactive; Granule exo inh: inactive; Arrestin-AP2 inh: inactive; Myeloid diff MLP: inactive; ATG4B inhibitor: inactive; Myeloid diff CP1: inactive; GFP autofluor: 47

How did Cc1nc2nc(-c3ccco3)[nH]n2c(=O)c1C do in these assays?
NRP1-CendR mod: inactive; ABCB6 inh MLPCN: inactive; Granule exo inh: inactive; Arrestin-AP2 inh: inactive; Myeloid diff MLP: inactive; ATG4B inhibitor: inactive; Myeloid diff CP1: inactive; GFP autofluor: inactive

Results for c1ccc(Cn2nnc3c(N4CCCC4)ncnc32)cc1 ?
NRP1-CendR mod: inactive; ABCB6 inh MLPCN: inactive; Granule exo inh: inactive; Arrestin-AP2 inh: inactive; Myeloid diff MLP: active; ATG4B inhibitor: inactive; Myeloid diff CP1: inactive; GFP autofluor: inactive

How did Cc1cc(NC(=O)CSc2nc(C3CC3)nc3sc(C)c(C)c23)no1 do in these assays?
NRP1-CendR mod: inactive; ABCB6 inh MLPCN: inactive; Granule exo inh: inactive; Arrestin-AP2 inh: inactive; Myeloid diff MLP: inactive; ATG4B inhibitor: inactive; Myeloid diff CP1: inactive; GFP autofluor: 2.7

Results for C[C@@H]1CN([C@@H](C)CO)C(=O)c2cccc(NS(C)(=O)=O)c2O[C@H]1CN(C)Cc1ccc(Oc2ccccc2)cc1 ?
NRP1-CendR mod: inactive; ABCB6 inh MLPCN: inactive; Granule exo inh: inactive; Arrestin-AP2 inh: inactive; Myeloid diff MLP: inactive; ATG4B inhibitor: inactive; Myeloid diff CP1: inactive; GFP autofluor: inactive
